# From the RNAGym collection of RNA variant scans (doi:10.1126/science.aae0568)
# Fewer inactive variants are shown than the library holds.
# B1: tRNA (parent)
# chain: GUUCCGUUGGCGUAAUGGUAACGCGUCUCCCUCCUAAGGAGAAGACUGCGGGUUCGAGUCCCGUACGGAACG
# Variants of: B1
# Experiment: yeast fitness relative to wild type (ratio to wild type); higher = fitter; tRNA-Arg(CCU), competitive growth, 37 C, YPD
# Summary of the method: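 Variants of the tRNA-Arg(CCU) gene, chemically synthesised with a 3% per-site mutation rate at 69 sites, were placed at the native genomic locus in Saccharomyces cerevisiae. The pooled strains were competed in YPD at 37°C for 24 hours in six parallel replicates. Gene amplicons from the start population and from each end population were read by 100-nucleotide paired-end sequencing. Darwinian fitness relative to wild type came from changes in genotype frequencies; genotypes needed ≥ 100 starting reads, and estimates < 0.5 were set to 0.5.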
row,Variant,yeast fitness
1,GUUCUGUUGCCGUAAUGGUAUUGCGUCUCCCCCCUAAGGAGAAGAUUGCGGGUUCGAGUCCCGUACGGAACG,≤ 0.5
2,GUUCUGUUAGCGUAAUGGUAACGCGUCUCCCUCCUAAGGAGAAGACUGCGGGUUCGAGUCCCGUACAGAACG,1.05
3,GUUCUGUUGGCGUAAUCGUAACGGGUCUCCCUCCUAACGAGAAGACUGCGGGUCCGAGUCCCGUACGGAACG,≤ 0.5
4,GUUCUGUUGGCCUAAUGGUACCGAGUCUCCCUCCUAAGGACAAGACUGCGGGAUCGAGUCCCGUACGGAACG,≤ 0.5
5,GUUCUGUUGGCGUAAUGCUAACGCGUCUCCCUCCUAAGGAGAAGACUGCGGGUUCGAGUCCCGUACGGAACG,0.721
6,GUUCUGUUGGCCUAAUGGUACCGAGUCUCCCUCCUAAGGACAAGACUGCAGGAUCGAGUCCCGUACGGAACG,≤ 0.5
7,GUUCUGUUGCCGUAAUGGUAUUGCGUUUCCCCCCUAAGGAGAAGAUUGCGGGUUCGAGUCGCGUACGGAACG,≤ 0.5
8,GUUCUGUUAGCGAAAUGGUAACGCGUCUCCCUCCUAAGGAGAAGACUGCGGGUUCGAGUCCCGUACGGAACG,0.882
9,GUUCUGUUGGCGUAAUAGUGACGCGUCUCCCUCCUAAGGAGAAGACUGCGGGUUAGAGUCCCGUACAGAGCG,≤ 0.5
10,GUUCUGUUGGCGUAAUAGUAACGCGUCUCCCUCCUUAGGAGAAGACAGCGGGUUCGAGUCCCGUACGGAACG,≤ 0.5
11,GUUCUGUUGGCGUAAUAGUAACGCGUCUUCCUCCUAAGGAGAAGACUGCGGCUUGGAGUCCCGUACGGAACG,≤ 0.5
12,GUUCUGUUAGCGUAAUGGUAACGCGUCUCCCUCCUAAGGAGAAGACUGCGCCUUCGAGUCCCGUACGGAACG,≤ 0.5
13,GUUCUGUUGCCGUAAUGGUAACGCGUCUCCCUUCUAAGGAGAAGAGUGCGGGUUCGAGUCCCGUACGGAACG,≤ 0.5
14,GUUCUGUUGGCGUAAUCGUAACGCGUCUCCCUCCUAAGGAGACGACUGGGGGUUCGAGUCCCGUACGGAACG,≤ 0.5
15,GUUCUGUUGGCGUAAUCGUAACGCGUCUCGCUCCUAAGGAGAAGACUGCGGGUUCGAGUCCCGUACGGAACG,≤ 0.5
16,GUUCUGUUGACGUAAUGGUAACGCGUCUCCCUCCUAAGGAGAAGACUGCGGGUUCGAGUCCCGUACGCAACG,≤ 0.5
17,GUUCUGUUGACGUAAUGGUAACGCGUGUCCCUCCGAAGGAGAAAACUGCGGGUUCGAGUCCCGUACGGAACG,≤ 0.5
18,GUUCUGUUGACGUAAUGGUAACGCGUCUCCCUCCUAAGGAGAAGACUGCGGGUUCGAGUCCCGUACGGGACG,≤ 0.5
19,GUUCUGUUGGCAUAAUGGUAACGCGUCUCCCUCCUAAGGUGAAGGCUGCGGGUUCGAGUACCGUACGGAACG,≤ 0.5

row,Variant,yeast fitness
1,GUUCUGUUGGCGUAAUAGUAACGCGUCUUCCUCCUAAGGAGAAGACUGCGGCUUGGAGUCCCGUACGGUACG,≤ 0.5
2,GUUCUGUUGGCGUAAUCGUAACGCGUCUCCCUCCUAAGGAGAAGAAUGCGGGUUCGAGUCCCGUACGGAACG,0.556
3,GUUCUGUUGGCGUAAUCGUAACGCGUCUCGCUCCUAAGGAGAAGACUGCGGGUUCGAGACCCGUACGGAACG,≤ 0.5
4,GUUCUGUUGGCGUAAUAGUAACGCGUCUCCCUCCUAAGGAGAAGAUUGCGGGUUCGAAUCCCAAACGGAACG,≤ 0.5
5,GUUCUGUUGCCGUAAUGGUAACGCGUCUCCCUCCUAAGCAGAAGACUGCGAGUUCGAGUCCCGUACGGAACG,≤ 0.5
6,GUUCUGUUGGCAUGAUGGUAACGCGUCUCCCUCCUAAGGAGAAGACUGCGGGUUCGUGUCCCGUACGGAACG,≤ 0.5
7,GUUCUGUUCGCGUAAUGGUAACGCGUCUCCCUCCUUAGGAGAAGACUGCGGGUUCGAGUGCCGUACGGAACG,≤ 0.5
8,GUUCUGUUGACGUAAUGGUAACGCGUCUCCCUCUUAAGGAGAAGACUGCGGGUUCGAGUCCCGUACGUUACG,0.505
9,GUUCUGUUGGCAUAAUGGUAACGCGUCUCCCUCCUAAGGAGAAGACUGCGGCUUCGAGUCCCGUACGGAUCG,≤ 0.5
10,GUUCUGUUGCCGUAAUGGUAACGCGUCUCACUCCUUAGGAGCAGACUGCGGGUUCGAGUCCCGAAGGGUACG,≤ 0.5
11,GUUCUGUUGCCGUAAUGGUAACGCGUGCCCCUCCUAAGCAGAAGAGUGCGGGUUCGAGUCCCGUACGGAACG,0.606
12,GUUCUGUUGGCCUAAUGGUAACGCGUCACCCUCCUAAGGAGAAGACUGCGGGUUCGAGUCCCGUACGGAACG,0.545
13,GUUCUGUUGGCAUAAUGGUAACGCGUCUCCCUCCUAAGGAGAAGACUGUGGGUUCGAGUCCCGUACGGAACG,0.612
14,GUUCUGUUGGCGUAAUCGUAACGCGUCUCCCUCCUAAGGAGAAGACUGCGGGUUCGAGUCCCGUACGGAACG,0.721
15,GUUCUGUUGACGUAAUGGUAACGCGUCUCCCUCCUAAGGAGAAGACUGCGGGUCCGGGUCCCGUACGGAACG,≤ 0.5
16,GUUCUGUUGCCGUAGUGGUAACGCGUCUGCCUCCUAAGGCGAUGACAGCGGGUUCGAGUACCGUACGGAACG,≤ 0.5
17,GUUCUGUUGGCAUAUUGGUAACGCGUCUCCCUCCUAAGGAGAAGACUGCGGGUUCGAGUCCCAUACGGAUCG,≤ 0.5
18,GUUCUGUUCGGGUAAUGGUAACGAGGCUCCCUCCUAAGGAGAAGACUGCGGGUUCGAGUCCCGUACGACACG,≤ 0.5
